Data from ChEMBL document CHEMBL1153959, “QSAR analysis of pyrazolidine-3,5-diones derivatives as Dyrk1A inhibitors” (Bioorg Med Chem Lett, 2009).

Experiments:
[1] = target: Dual specificity tyrosine-phosphorylation-regulated kinase 1A (Mus musculus) (UniProt Q61214); experiment: Inhibition of Dyrk1 autophosphorylation
[2] = target: T1, Dual specificity tyrosine-phosphorylation-regulated kinase 2 (Homo sapiens) (UniProt Q92630); experiment: Inhibition of human DYRK2 at 10 uM; design: scale not given: the % may be the effect or the level left
T1 sequence (whole entry): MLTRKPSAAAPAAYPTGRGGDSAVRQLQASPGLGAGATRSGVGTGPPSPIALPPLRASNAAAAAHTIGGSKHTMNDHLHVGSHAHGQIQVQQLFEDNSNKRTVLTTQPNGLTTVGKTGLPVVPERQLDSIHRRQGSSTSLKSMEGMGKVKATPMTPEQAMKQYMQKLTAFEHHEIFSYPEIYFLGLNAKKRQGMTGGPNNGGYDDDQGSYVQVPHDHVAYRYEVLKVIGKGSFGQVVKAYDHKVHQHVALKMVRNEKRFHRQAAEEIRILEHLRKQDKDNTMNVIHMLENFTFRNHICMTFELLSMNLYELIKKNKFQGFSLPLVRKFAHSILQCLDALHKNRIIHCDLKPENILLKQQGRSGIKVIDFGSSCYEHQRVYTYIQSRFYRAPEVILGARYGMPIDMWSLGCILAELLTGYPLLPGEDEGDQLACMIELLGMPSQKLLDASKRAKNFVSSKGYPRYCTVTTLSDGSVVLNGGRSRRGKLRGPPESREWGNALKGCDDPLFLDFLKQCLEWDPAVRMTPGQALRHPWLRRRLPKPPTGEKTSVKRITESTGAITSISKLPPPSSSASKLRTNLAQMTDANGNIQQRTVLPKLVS
Method in brief: (§1)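 Each human kinase was assayed with ATP at that kinase's own Km value. Activity was expressed as a percentage of control incubations run without inhibitor. Values are means of duplicate determinations with SD.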

[3] = target: Glycogen synthase kinase-3 beta (Homo sapiens) (UniProt P49841); experiment: Inhibition of human GSK3-beta at 10 uM; design: scale not given: the % may be the effect or the level left
Method in brief: as §1

[4] = target: Protein kinase C alpha type (Homo sapiens) (UniProt P17252); experiment: Inhibition of human PKCalpha at 10 uM; design: scale not given: the % may be the effect or the level left
Method in brief: as §1

[5] = target: Cyclin-dependent kinase 5/CDK5 activator 1 (Homo sapiens) (UniProt Q00535+Q15078); experiment: Inhibition of human CDK5/p35 at 10 uM; type: protein-complex assay; design: scale not given: the % may be the effect or the level left
Method in brief: as §1

[6] = organism: Homo sapiens; experiment: Inhibition of human PKA at 10 uM; design: scale not given: the % may be the effect or the level left
Method in brief: as §1

[7] = target: Dual specificity protein kinase CLK3 (Homo sapiens) (UniProt P49761); experiment: Inhibition of human CLK3 at 10 uM; design: scale not given: the % may be the effect or the level left
Method in brief: as §1

[8] = target: MAP kinase-activated protein kinase 2 (Homo sapiens) (UniProt P49137); experiment: Inhibition of human MAPK2 at 10 uM; design: scale not given: the % may be the effect or the level left
Method in brief: as §1

[9] = target: Mitogen-activated protein kinase 10 (Homo sapiens) (UniProt P53779); experiment: Inhibition of human JNK3 at 10 uM; design: scale not given: the % may be the effect or the level left
Method in brief: as §1

Dual specificity protein kinase CLK3 (Homo sapiens), sequence (P49761 whole entry, looked up): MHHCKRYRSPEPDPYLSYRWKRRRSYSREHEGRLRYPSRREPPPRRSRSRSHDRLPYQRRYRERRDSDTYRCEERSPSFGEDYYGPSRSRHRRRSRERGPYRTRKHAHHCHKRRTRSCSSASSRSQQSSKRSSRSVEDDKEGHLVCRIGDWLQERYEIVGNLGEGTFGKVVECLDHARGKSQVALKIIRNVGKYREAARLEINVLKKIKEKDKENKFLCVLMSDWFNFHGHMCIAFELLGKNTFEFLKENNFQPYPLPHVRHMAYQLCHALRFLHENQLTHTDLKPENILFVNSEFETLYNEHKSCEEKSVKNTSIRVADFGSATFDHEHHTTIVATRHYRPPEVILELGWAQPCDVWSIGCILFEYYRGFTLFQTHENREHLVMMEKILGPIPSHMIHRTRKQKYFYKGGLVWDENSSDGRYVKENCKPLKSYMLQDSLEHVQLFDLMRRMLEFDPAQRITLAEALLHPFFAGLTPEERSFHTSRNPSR
Cyclin-dependent kinase 5/CDK5 activator 1 (Homo sapiens), sequence (Q00535 whole entry): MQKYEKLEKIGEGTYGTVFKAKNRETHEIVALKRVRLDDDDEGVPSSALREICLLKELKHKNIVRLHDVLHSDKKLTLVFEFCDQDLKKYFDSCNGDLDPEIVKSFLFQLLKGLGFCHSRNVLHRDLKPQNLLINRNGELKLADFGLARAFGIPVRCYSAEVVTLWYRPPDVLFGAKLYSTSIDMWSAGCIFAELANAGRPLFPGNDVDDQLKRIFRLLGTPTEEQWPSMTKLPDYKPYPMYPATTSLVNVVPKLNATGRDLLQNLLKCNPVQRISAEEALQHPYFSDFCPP
Cyclin-dependent kinase 5/CDK5 activator 1 (Homo sapiens), sequence (Q15078 99-307 partner limits assumed): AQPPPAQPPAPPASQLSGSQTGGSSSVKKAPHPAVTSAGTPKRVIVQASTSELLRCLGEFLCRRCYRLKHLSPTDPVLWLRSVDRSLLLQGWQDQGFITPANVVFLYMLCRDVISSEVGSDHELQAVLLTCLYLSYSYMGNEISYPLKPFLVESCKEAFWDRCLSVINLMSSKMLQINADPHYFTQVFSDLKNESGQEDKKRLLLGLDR
MAP kinase-activated protein kinase 2 (Homo sapiens), sequence (P49137 whole entry, looked up): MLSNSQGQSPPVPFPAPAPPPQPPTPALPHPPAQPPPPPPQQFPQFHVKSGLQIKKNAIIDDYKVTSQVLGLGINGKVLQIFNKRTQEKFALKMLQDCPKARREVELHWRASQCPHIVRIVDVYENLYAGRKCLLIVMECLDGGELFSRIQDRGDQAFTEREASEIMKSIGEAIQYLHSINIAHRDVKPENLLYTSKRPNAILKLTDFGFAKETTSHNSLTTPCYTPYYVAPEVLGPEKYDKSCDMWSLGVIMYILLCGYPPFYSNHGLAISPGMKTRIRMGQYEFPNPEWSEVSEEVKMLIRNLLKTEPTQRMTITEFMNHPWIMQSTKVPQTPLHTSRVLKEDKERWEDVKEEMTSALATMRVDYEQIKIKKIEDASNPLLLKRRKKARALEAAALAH
Mitogen-activated protein kinase 10 (Homo sapiens), sequence (P53779 whole entry): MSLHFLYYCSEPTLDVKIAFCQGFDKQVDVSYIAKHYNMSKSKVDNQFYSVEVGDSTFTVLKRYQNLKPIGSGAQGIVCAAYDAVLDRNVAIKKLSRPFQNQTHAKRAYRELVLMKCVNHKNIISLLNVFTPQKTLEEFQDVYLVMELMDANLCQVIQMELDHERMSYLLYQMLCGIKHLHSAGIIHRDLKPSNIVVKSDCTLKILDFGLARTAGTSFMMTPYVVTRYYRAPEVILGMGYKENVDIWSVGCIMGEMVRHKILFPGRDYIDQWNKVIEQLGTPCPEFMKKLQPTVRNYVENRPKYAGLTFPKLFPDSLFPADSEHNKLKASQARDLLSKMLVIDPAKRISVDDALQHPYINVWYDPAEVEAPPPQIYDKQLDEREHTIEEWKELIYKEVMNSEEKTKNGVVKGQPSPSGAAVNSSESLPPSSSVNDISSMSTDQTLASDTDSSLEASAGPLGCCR
Glycogen synthase kinase-3 beta (Homo sapiens), sequence (P49841 whole entry, looked up): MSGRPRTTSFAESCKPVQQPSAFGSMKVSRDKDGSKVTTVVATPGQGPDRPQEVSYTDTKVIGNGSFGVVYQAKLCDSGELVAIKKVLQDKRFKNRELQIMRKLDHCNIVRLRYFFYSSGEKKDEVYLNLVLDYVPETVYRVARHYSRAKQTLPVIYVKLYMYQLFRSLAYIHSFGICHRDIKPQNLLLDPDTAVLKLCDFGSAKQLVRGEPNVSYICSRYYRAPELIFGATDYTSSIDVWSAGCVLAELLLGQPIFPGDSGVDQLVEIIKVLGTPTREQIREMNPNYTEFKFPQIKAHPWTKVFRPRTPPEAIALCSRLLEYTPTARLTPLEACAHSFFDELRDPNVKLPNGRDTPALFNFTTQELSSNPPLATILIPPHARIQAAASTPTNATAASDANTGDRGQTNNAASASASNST

SMILES	IC50 [1] [µM]	further results
COc1cccc(/C=C2\C(=O)NN(c3ccc(Cl)c(Cl)c3)C2=O)c1	> 50	–
COc1ccc(/C=C2\C(=O)NN(c3ccc(Cl)c(Cl)c3)C2=O)cc1OC	> 50	–
COc1ccc(N2NC(=O)/C(=C\c3ccc(O)c(OC)c3)C2=O)cc1	1.2	–
COc1ccc(N2NC(=O)/C(=C\c3ccccc3F)C2=O)cc1	> 50	–
COc1ccc(N2NC(=O)/C(=C\c3cc(OC)cc(OC)c3)C2=O)cc1	> 50	–
O=C1NN(c2ccc(Cl)c(Cl)c2)C(=O)/C1=C/c1c(Cl)cccc1Cl	> 50	–
COc1ccccc1/C=C1\C(=O)NN(c2ccc(F)cc2)C1=O	> 50	–
COc1ccc(N2NC(=O)/C(=C\c3cc(O)cc(O)c3)C2=O)cc1	> 50	–
COc1ccc(N2NC(=O)/C(=C\c3cccc(OC)c3)C2=O)cc1	> 50	–
COc1cc(/C=C2\C(=O)NN(c3ccc(C#N)cc3)C2=O)ccc1O	0.6	Activity [2]: 78%; Activity [3]: 76%; Activity [4]: 77%; Activity [5]: 104%; Activity [6]: 69%; Activity [7]: 93%; Activity [8]: 110%; Activity [9]: 93%
O=C1NN(c2ccc(Cl)c(Cl)c2)C(=O)/C1=C/c1ccccc1	> 50	–
COc1cc(/C=C2\C(=O)NN(c3ccc(Cl)c(Cl)c3)C2=O)cc(OC)c1	20	–
COc1ccc(/C=C2\C(=O)NN(c3ccc(Cl)c(Cl)c3)C2=O)c(OC)c1	> 50	–
O=C1NN(c2ccc(Cl)c(Cl)c2)C(=O)/C1=C/c1ccc(O)cc1	2.5	–
O=C1NN(c2ccc(Cl)c(Cl)c2)C(=O)/C1=C/c1ccc(F)c(F)c1	5	–
COc1ccc(N2NC(=O)/C(=C\c3cccc(Cl)c3Cl)C2=O)cc1	> 50	–
O=C1NN(c2ccc(Cl)c(Cl)c2)C(=O)/C1=C/c1ccc(O)c([N+](=O)[O-])c1	0.6	Activity [2]: 17%; Activity [3]: 102%; Activity [4]: 82%; Activity [5]: 91%; Activity [6]: 72%; Activity [7]: 75%; Activity [8]: 105%; Activity [9]: 94%

SMILES	IC50 [1] [µM]	further results
O=C1NN(c2ccc(Cl)c(Cl)c2)C(=O)/C1=C/c1ccccc1F	> 50	–
COc1ccc(/C=C2\C(=O)NN(c3ccc(Cl)c(Cl)c3)C2=O)cc1O	> 50	–
COc1ccc(N2NC(=O)/C(=C\c3ccc(OC)c(O)c3)C2=O)cc1	> 50	–
COc1cc(/C=C2\C(=O)NN(c3ccc(Cl)c(Cl)c3)C2=O)ccc1O	2.5	–
COc1ccc(/C=C2\C(=O)NN(c3ccc(Cl)c(Cl)c3)C2=O)cc1	> 50	–
COc1ccc(N2NC(=O)/C(=C\c3cc(OC)c(O)c(OC)c3)C2=O)cc1	> 50	–
COc1ccc(N2NC(=O)/C(=C\c3ccccc3OC)C2=O)cc1	> 50	–
COc1cc(/C=C2\C(=O)NN(c3ccc(Cl)c(Cl)c3)C2=O)cc(OC)c1O	> 50	–
O=C1NN(c2ccc(Cl)c(Cl)c2)C(=O)/C1=C/c1cccc(Cl)c1Cl	15	–
O=C1NN(c2ccc(Cl)c(Cl)c2)C(=O)/C1=C/c1ccccc1Cl	20	–
COc1ccccc1/C=C1\C(=O)NN(c2ccc(C#N)cc2)C1=O	40	–
COc1ccc(/C=C2\C(=O)NN(c3ccc(C#N)cc3)C2=O)cc1O	> 50	–
COc1ccccc1/C=C1\C(=O)NN(c2ccc(Cl)c(Cl)c2)C1=O	> 50	–
O=C1NN(c2ccc(Cl)c(Cl)c2)C(=O)/C1=C/c1ccc(Cl)cc1	20	–
O=C1NN(c2ccc(Cl)c(Cl)c2)C(=O)/C1=C/c1ccccc1[N+](=O)[O-]	> 50	–
O=C1NN(c2ccc(Cl)c(Cl)c2)C(=O)/C1=C/c1cc(O)cc(O)c1	> 50	–
